Experiments:
Plasma = experiment: Stability in human plasma assessed as doxorubicin production at 50 uM incubated over 24 hrs by RP-HPLC; type: ADME, cell-free
In short: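 Prodrug diluted to 50 µM final in undiluted plasma from healthy human donors, 37 °C for 24 h. Aliquots at 0.25, 1, 3, 8, 12 and 24 h were quenched with equal-volume ethanol and held at −20 °C overnight; protein was spun out. Supernatant run on RP-HPLC; percent prodrug and dox taken from relative 480 nm absorbance, counting all 480 nm species; triplicate.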

MIA PaCa-2 [1] = experiment: Cytotoxicity against human MIAPaCa2 cells incubated for 24 hrs measured after 5 days in presence of complete protease inhibitor cocktail; type: functional, cell-based
In short: (§1)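 Cells seeded 1000/well, adhered overnight, then serum-free medium with or without plasmin, trypsin, cathepsin B or papain (0.2 U/well), aprotinin (5 µM) or protease inhibitor cocktail (1X). Prodrug 2000–1 nM final, 24 h; then complete medium up to 5 days or control 80% confluence. Formalin fixed, crystal violet, A582; % of control fit to variable-slope sigmoid for IC50.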

MCF7 [2] = experiment: Cytotoxicity against human MCF7 cells incubated for 24 hrs measured after 5 days in presence of 0.2 U papain; type: functional, cell-based; in short: as §1
MCF7 [3] = experiment: Cytotoxicity against human MCF7 cells incubated for 24 hrs measured after 5 days in presence of 0.2 U cathepsin B; type: functional, cell-based; in short: as §1
[4] = Cytotoxicity against human L3.6PL cells incubated for 24 hrs measured after 5 day; type: functional, cell-based; in short: as §1
[5] = target: Cathepsin B (Homo sapiens) (UniProt P07858); experiment: Activity of human cathepsin B assessed as compound hydrolysis measuring enzyme specific activity at 50 uM at pH 6.5 in PBS buffer containing 10 mM N-acetylcysteine by RP-HPLC
In short: (§2)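 Specific activity from hydrolysis time courses at 37 °C with 50 µM substrate. Plasmin in PBS pH 7.4; cathepsin B diluted two-fold in PBS-NAC, reacted in PBS-NAC (10 mM N-acetylcysteine) pH 6.5. Ethanol-quenched aliquots, protein precipitated at −20 °C, RP-HPLC at 480 nm tracking dox release. Linear least-squares slope used; 1 U = 1 µM substrate hydrolysed per min.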

BXPC-3 = experiment: Cytotoxicity against human BxPC3 cells incubated for 24 hrs measured after 5 days in presence of 0.2 U human plasmin; type: functional, cell-based; in short: as §1
MCF7 [6] = experiment: Cytotoxicity against human MCF7 cells incubated for 24 hrs measured after 5 days in presence of 0.2 U trypsin; type: functional, cell-based; in short: as §1
MIA PaCa-2 [7] = experiment: Cytotoxicity against human MIAPaCa2 cells incubated for 24 hrs measured after 5 days in presence of 0.2 U cathepsin B; type: functional, cell-based; in short: as §1
Homo sapiens = organism: Homo sapiens; experiment: Selectivity ratio of Kcat of human plasmin to Kcat of human cathepsin B
In short: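 Michaelis–Menten kinetics with human enzymes and substrate at 10–400 µM, 37 °C. Plasmin: 0.2 U in PBS pH 7.4 for 4 min. Cathepsin B: 0.08 U in PBS with 10 mM N-acetylcysteine, pH 6.5, for 20 min. Quenched with ethanol, held at −20 °C ≥2 h, centrifuged. Dox release read by RP-HPLC at 480 nm. Rates (µM/min) fit by non-linear least squares; triplicate.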

Bos taurus = organism: Bos taurus; experiment: Activity of bovine trypsin assessed as enzyme specific activity for compound hydrolysis
In short: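 50 µM prodrug incubated at 37 °C with enzyme: trypsin in PBS; papain diluted two-fold in PBS-NAC (PBS + 10 mM N-acetylcysteine), reacted in PBS-NAC pH 6.5. Aliquots quenched in equal volume ethanol, −20 °C ≥2 h, centrifuged; supernatant RP-HPLC at 480 nm for substrate loss and dox gain. Slope of linear fit gives activity; 1 U = 1 µM prodrug hydrolysed per min.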

[8] = target: Plasminogen (Homo sapiens) (UniProt P00747); experiment: Activity of human plasmin assessed as compound hydrolysis measuring enzyme specific activity at 50 uM at pH 7.4 in PBS buffer by RP-HPLC; in short: as §2
Sequence of Plasminogen (Homo sapiens) (P00747 97-580 limits assumed): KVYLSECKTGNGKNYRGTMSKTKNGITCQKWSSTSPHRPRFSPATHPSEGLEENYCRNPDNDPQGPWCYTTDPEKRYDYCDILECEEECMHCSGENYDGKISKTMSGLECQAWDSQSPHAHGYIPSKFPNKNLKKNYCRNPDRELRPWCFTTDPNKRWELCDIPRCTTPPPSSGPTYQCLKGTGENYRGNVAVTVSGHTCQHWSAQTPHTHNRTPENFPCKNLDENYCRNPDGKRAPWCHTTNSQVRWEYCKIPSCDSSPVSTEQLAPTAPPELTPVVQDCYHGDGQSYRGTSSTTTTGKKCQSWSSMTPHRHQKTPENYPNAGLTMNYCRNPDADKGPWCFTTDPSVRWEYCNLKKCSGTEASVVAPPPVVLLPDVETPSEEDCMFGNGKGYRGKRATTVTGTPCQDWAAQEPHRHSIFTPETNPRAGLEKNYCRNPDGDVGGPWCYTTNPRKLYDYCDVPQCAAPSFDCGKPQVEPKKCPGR
Sequence of Plasminogen (Homo sapiens) (P00747 581-810 limits assumed): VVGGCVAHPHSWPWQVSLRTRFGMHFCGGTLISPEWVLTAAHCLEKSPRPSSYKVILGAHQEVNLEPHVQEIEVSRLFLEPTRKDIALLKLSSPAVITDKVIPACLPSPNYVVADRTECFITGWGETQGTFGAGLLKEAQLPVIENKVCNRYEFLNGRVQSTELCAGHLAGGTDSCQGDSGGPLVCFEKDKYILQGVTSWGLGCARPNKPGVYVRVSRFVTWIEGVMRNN

[9] = Cytotoxicity against doxorubicin-resistant human NCI-ADR-RES cells incubated for 24 hrs measured after 5 day; type: functional, cell-based; in short: as §1
[10] = Cytotoxicity against doxorubicin-resistant human NCI-ADR-RES.cells incubated for 24 hrs measured after 5 days in presence of 0.2 U human plasmin; type: functional, cell-based; in short: as §1
HEK-293T = experiment: Cytotoxicity against human HEK293T cells incubated for 24 hrs measured after 5 days in presence of 0.2 U human plasmin; type: cell-based; in short: as §1
MIA PaCa-2 [11] = experiment: Cytotoxicity against human MIAPaCa2 cells incubated for 24 hrs measured after 5 days in presence of 5 uM aprotinin; type: functional, cell-based; in short: as §1
MIA PaCa-2 [12] = experiment: Cytotoxicity against human MIAPaCa2 cells incubated for 24 hrs measured after 5 days; type: functional, cell-based; in short: as §1

COc1cccc2c1C(=O)c1c(O)c3c(c(O)c1C2=O)C[C@@](O)(C(=O)CO)C[C@@H]3O[C@H]1C[C@H]2[C@H](OCN2C(=O)OCc2ccc(NC(=O)[C@H](CCCCN)NC(=O)[C@H](Cc3ccccc3)NC(=O)[C@@H](C)NC(=O)CNC(C)=O)cc2)[C@H](C)O1.O=P(O)(O)O
Stability (Plasma): Stable | IC50 (MIA PaCa-2 [1]): 398 nM | IC50 (MCF7 [2]): 60.3 nM | IC50 (MCF7 [3]): 120 nM | IC50 [4]: 316 nM | Activity [5]: 1040 U/mg | IC50 (BXPC-3): 39.8 nM | IC50 (MCF7 [6]): 31.6 nM | IC50 (MIA PaCa-2 [7]): 158 nM | Ratio (Homo sapiens): 5 | Activity (Bos taurus): 4340 U/mg | Activity [8]: 1940 U/mg | IC50 [9]: 912 nM | IC50 [10]: 11.7 nM | IC50 (HEK-293T): 3.02 nM | IC50 (MIA PaCa-2 [11]): 282 nM | IC50 (MIA PaCa-2 [12]): 251 nM

— ChEMBL document CHEMBL2169769, “Synthesis and biological characterization of protease-activated prodrugs of doxazolidine” (J Med Chem, 2012)
